# Columns and labels:
# Melanocortin receptor 4 [1] = molecular target: T1, Melanocortin receptor 4 (Homo sapiens, UniProt P32245); test: Displacement of [125]NDPMSH from human MC4 receptor expressed in HEK293 cells; assay type: cell-based
# Melanocortin receptor 4 [2] = molecular target: T1, Melanocortin receptor 4; test: Antagonist activity at MC4 receptor assessed as inhibition of alpha-MSH-stimulated cAMP production; assay type: functional
# [3] = Plasma clearance in rat at 5 mg/kg, iv; assay type: ADME, organism-based; set-up: dose 5 mg/kg, route intravenous
# Procedure, shortened: (§1)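 Single intravenous injection at 5 mg/kg in rats. Clearance, volume of distribution and half-life are derived from plasma concentrations.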
# [4] = Volume of distribution in rat at 5 mg/kg, iv; assay type: ADME, organism-based; set-up: dose 5 mg/kg, route intravenous; details: in vivo; procedure, shortened: as §1
# [5] = Half life in rat at 5 mg/kg, iv; assay type: ADME, organism-based; set-up: dose 5 mg/kg, route intravenous; details: in vivo; procedure, shortened: as §1
# Rattus norvegicus = test: AUC in rat at 10 mg/kg, po; assay type: ADME, organism-based, Plasma; set-up: dose 10 mg/kg, route oral; details: in vivo
# Procedure, shortened: (§2)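 Rats dosed orally at 10 mg/kg. Cmax and AUC are plasma values. Absolute bioavailability is referenced to a separate intravenous 5 mg/kg dose.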
# [6] = Absolute bioavailability in rat at 10 mg/kg, po; assay type: ADME, organism-based; details: in vivo; procedure, shortened: as §2
# [7] = Cmax in rat at 10 mg/kg, po; assay type: ADME, organism-based; set-up: dose 10 mg/kg, route oral; details: in vivo; procedure, shortened: as §2
# Melanocortin receptor 4 [8] = molecular target: T1, Melanocortin receptor 4; test: Agonist activity at MC4 receptor by cAMP assay; assay type: functional
# T1 sequence (P32245 whole entry): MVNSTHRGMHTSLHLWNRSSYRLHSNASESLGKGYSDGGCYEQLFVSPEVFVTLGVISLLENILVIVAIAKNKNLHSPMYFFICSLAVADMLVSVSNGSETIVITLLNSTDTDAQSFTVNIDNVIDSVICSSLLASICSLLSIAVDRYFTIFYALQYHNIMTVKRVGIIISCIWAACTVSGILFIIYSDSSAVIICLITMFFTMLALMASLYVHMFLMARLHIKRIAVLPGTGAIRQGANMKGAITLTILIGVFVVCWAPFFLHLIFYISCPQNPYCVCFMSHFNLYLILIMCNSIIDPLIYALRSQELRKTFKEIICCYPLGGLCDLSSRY
Ki (Melanocortin receptor 4 [1]),Structure (SMILES),other results
130 nM,CCOC(=O)N1CC[C@@H](c2ccc(Cl)cc2)[C@H]1C(=O)N1CCN(c2ccc(C)cc2[C@@H](N)C(C)C)CC1,–
330 nM,CC(=O)N1CC[C@H](c2ccc(F)cc2)[C@@H]1C(=O)N1CCN(c2ccc(C)cc2[C@@H](N)C(C)C)CC1,–
160 nM,Cc1ccc(N2CCN(C(=O)[C@H]3[C@@H](c4ccc(Cl)cc4)CCN3C)CC2)c([C@@H](N)C(C)C)c1,–
98 nM,CC(C)C[C@H](N)c1cc(C(F)(F)F)ccc1N1CCN(C(=O)C2NCCC2c2ccc(Cl)cc2)CC1 (some centres undefined),–
78 nM,CC(=O)N1CC[C@H](c2ccc(Cl)cc2)[C@H]1C(=O)N1CCN(c2ccc(C)cc2[C@@H](N)C(C)C)CC1,–
–,CC(C)[C@H](N)c1cccc(F)c1N1CCN(C(=O)[C@@H]2NCC[C@@H]2c2ccc(Cl)cc2)CC1,IC50 (Melanocortin receptor 4 [2]): 960 nM
110 nM,Cc1ccc(N2CCN(C(=O)[C@H]3[C@@H](c4ccc(Cl)cc4)CCN3C(C)C)CC2)c([C@@H](N)C(C)C)c1,–
190 nM,CC(C)C[C@H](N)c1cc(Cl)ccc1N1CCN(C(=O)C2NCCC2c2ccc(Cl)cc2Cl)CC1 (some centres undefined),–
53 nM,COC(=O)N1CC[C@@H](c2ccc(Cl)cc2)[C@H]1C(=O)N1CCN(c2ccc(C)cc2[C@@H](N)C(C)C)CC1,–
550 nM,CC(C)C[C@H](N)c1cc(C(F)(F)F)ccc1N1CCN(C(=O)C2(Cc3ccc(Cl)cc3)COC(=O)N2)CC1 (some centres undefined),–
7.4 nM,Cc1ccc(N2CCN(C(=O)[C@H]3[C@@H](c4ccc(Cl)cc4)CCN3C(=O)N(C)C)CC2)c([C@@H](N)C(C)C)c1 (stereo in doubt; form 1),IC50 (Melanocortin receptor 4 [2]): 190 nM
94 nM,CCOC(=O)N1CC[C@H](c2ccc(Cl)cc2)[C@@H]1C(=O)N1CCN(c2ccccc2[C@@H](N)C(C)C)CC1,–
–,CC(C)C[C@H](N)c1cc(C(F)(F)F)ccc1N1CCN(C(=O)[C@@H]2NCC[C@@H]2c2ccc(Cl)cc2)CC1,IC50 (Melanocortin receptor 4 [2]): 2400 nM
6.5 nM,Cc1ccc(N2CCN(C(=O)[C@H]3[C@@H](c4ccc(Cl)cc4)CCN3C(=O)N(C)C)CC2)c([C@@H](N)C(C)C)c1 (stereo in doubt; form 2),IC50 (Melanocortin receptor 4 [2]): 93 nM; clearance [3]: 20 mL/min/kg; Vd [4]: 17.2 L/kg; half-life [5]: 4.3 h; AUC (Rattus norvegicus): 533 ng·h/mL; bioavailability [6]: 7.2%; Cmax [7]: 35 ng/mL
92 nM,Cc1ccc(N2CCN(C(=O)[C@@H]3[C@@H](c4ccc(Cl)cc4)CCN3C(=O)[C@H]3Cc4ccccc4CN3)CC2)c([C@@H](N)C(C)C)c1,EC50 (Melanocortin receptor 4 [8]): 15000 nM; Emax (Melanocortin receptor 4 [8]): 21%
45 nM,COc1ccc([C@H]2CCN(C(C)=O)[C@H]2C(=O)N2CCN(c3ccc(C)cc3[C@@H](N)C(C)C)CC2)cc1,–
52 nM,CCCC(=O)N1CC[C@H](c2ccc(Cl)cc2)[C@H]1C(=O)N1CCN(c2ccc(C)cc2[C@@H](N)C(C)C)CC1,–
190 nM,Cc1ccc(N2CCN(C(=O)[C@@H]3[C@H](c4ccc(Cl)cc4)CCN3C(=O)N(C)C)CC2)c([C@@H](N)C(C)C)c1,–
1800 nM,CC(=O)N1CC[C@H](c2ccccc2)[C@@H]1C(=O)N1CCN(c2ccc(C)cc2[C@@H](N)C(C)C)CC1,–
120 nM,CC(=O)N1CC[C@@H](c2ccc(Cl)cc2)[C@H]1C(=O)N1CCN(c2ccc(C)cc2[C@@H](N)C(C)C)CC1,–
68 nM,Cc1ccc(N2CCN(C(=O)[C@@H]3[C@@H](c4ccc(Cl)cc4)CCN3C(=O)OC(C)C)CC2)c([C@@H](N)C(C)C)c1,–
74 nM,CCOC(=O)N1CC[C@H](c2ccc(Cl)cc2)[C@@H]1C(=O)N1CCN(c2ccc(F)cc2[C@@H](N)C(C)C)CC1,–
24 nM,CC(=O)N1CC[C@H](c2ccc(Cl)cc2)[C@@H]1C(=O)N1CCN(c2ccc(C)cc2[C@@H](N)C(C)C)CC1 (stereo in doubt; form 1),–
560 nM,CC(C)[C@H](N)c1cccc(F)c1N1CCN(C(=O)C2NCCC2c2ccc(Cl)cc2Cl)CC1 (some centres undefined),–

Ki (Melanocortin receptor 4 [1]),Structure (SMILES),other results
59 nM,COC(=O)N1CC[C@H](c2ccc(Cl)cc2)[C@H]1C(=O)N1CCN(c2ccc(C)cc2[C@@H](N)C(C)C)CC1,–
340 nM,CC(C)C[C@H](N)c1cc(C(F)(F)F)ccc1N1CCN(C(=O)C2NC(=O)CC2c2ccc(Cl)cc2)CC1 (some centres undefined),–
17 nM,COC(=O)N1CC[C@H](c2ccc(Cl)cc2)[C@@H]1C(=O)N1CCN(c2ccc(C)cc2[C@@H](N)C(C)C)CC1 (stereo in doubt; form 1),IC50 (Melanocortin receptor 4 [2]): 720 nM
7.2 nM,Cc1ccc(N2CCN(C(=O)[C@H]3[C@@H](c4ccc(Cl)cc4)CCN3C(=O)C(C)(C)C)CC2)c([C@@H](N)C(C)C)c1,–
11 nM,CCOC(=O)N1CC[C@H](c2ccc(Cl)cc2)[C@@H]1C(=O)N1CCN(c2ccc(C)cc2[C@@H](N)C(C)C)CC1 (stereo in doubt; form 2),–
52 nM,Cc1ccc(N2CCN(C(=O)[C@@H]3NCC[C@@H]3c3ccc(Cl)cc3)CC2)c([C@@H](N)C(C)C)c1,IC50 (Melanocortin receptor 4 [2]): 310 nM
97 nM,CC(=O)N1CC[C@H](c2ccc(C)cc2)[C@@H]1C(=O)N1CCN(c2ccc(C)cc2[C@@H](N)C(C)C)CC1,–
42 nM,CCOC(=O)N1CC[C@H](c2ccc(Cl)cc2)[C@H]1C(=O)N1CCN(c2ccc(C)cc2[C@@H](N)C(C)C)CC1,–
180 nM,CC(=O)N1CC[C@@H](c2ccc(Cl)cc2)[C@@H]1C(=O)N1CCN(c2ccc(C)cc2[C@@H](N)C(C)C)CC1,–
110 nM,CC(C)[C@H](N)c1cccc(F)c1N1CCN(C(=O)C2NCCC2c2ccc(Cl)cc2)CC1 (some centres undefined),–
54 nM,CC(=O)N1CC[C@H](c2ccc(C(F)(F)F)cc2)[C@@H]1C(=O)N1CCN(c2ccc(C)cc2[C@@H](N)C(C)C)CC1,–
16 nM,CCOC(=O)N1CC[C@H](c2ccc(Cl)cc2)[C@@H]1C(=O)N1CCN(c2ccc(C)cc2[C@@H](N)C(C)C)CC1 (stereo in doubt; form 1),IC50 (Melanocortin receptor 4 [2]): 640 nM
96 nM,CC(C)C[C@H](N)c1cc(Cl)ccc1N1CCN(C(=O)C2NCCC2c2ccc(Cl)cc2)CC1 (some centres undefined),–
56 nM,Cc1ccc(N2CCN(C(=O)C3NCCC3c3ccc(Cl)cc3)CC2)c([C@@H](N)C(C)C)c1 (some centres undefined),–
–,CC(C)C[C@H](N)c1cc(Cl)ccc1N1CCN(C(=O)[C@@H]2NCC[C@@H]2c2ccc(Cl)cc2Cl)CC1,IC50 (Melanocortin receptor 4 [2]): 1500 nM
55 nM,Cc1ccc(N2CCN(C(=O)[C@@H]3[C@@H](c4ccc(Cl)cc4)CCN3C(=O)C3CCC3)CC2)c([C@@H](N)C(C)C)c1,–
1.1 nM,Cc1ccc(N2CCN(C(=O)[C@H]3[C@@H](c4ccc(Cl)cc4)CCN3C(=O)[C@H]3Cc4ccccc4CN3)CC2)c([C@@H](N)C(C)C)c1,EC50 (Melanocortin receptor 4 [8]): 3500 nM; Emax (Melanocortin receptor 4 [8]): 44%
18 nM,CCOC(=O)N1CC[C@H](c2ccc(Cl)cc2)[C@@H]1C(=O)N1CCN(c2ccc(Cl)cc2[C@@H](N)C(C)C)CC1,–
12 nM,Cc1ccc(N2CCN(C(=O)[C@H]3[C@@H](c4ccc(Cl)cc4)CCN3C(=O)OC(C)C)CC2)c([C@@H](N)C(C)C)c1,–
79 nM,Cc1ccc(N2CCN(C(=O)[C@@H]3[C@@H](c4ccc(Cl)cc4)CCN3C(=O)C(C)(C)C)CC2)c([C@@H](N)C(C)C)c1,–
40 nM,Cc1ccc(N2CCN(C(=O)[C@H]3[C@@H](c4ccc(Cl)cc4)CCN3S(C)(=O)=O)CC2)c([C@@H](N)C(C)C)c1,–
62 nM,CCC(=O)N1CC[C@H](c2ccc(Cl)cc2)[C@H]1C(=O)N1CCN(c2ccc(C)cc2[C@@H](N)C(C)C)CC1,–
11 nM,CC(=O)N1CC[C@H](c2ccc(Cl)cc2)[C@@H]1C(=O)N1CCN(c2ccc(C)cc2[C@@H](N)C(C)C)CC1 (stereo in doubt; form 2),IC50 (Melanocortin receptor 4 [2]): 520 nM
18 nM,COC(=O)N1CC[C@H](c2ccc(Cl)cc2)[C@@H]1C(=O)N1CCN(c2ccc(C)cc2[C@@H](N)C(C)C)CC1 (stereo in doubt; form 2),–

# Source: ChEMBL document CHEMBL1141529, “Design and synthesis of 3-arylpyrrolidine-2-carboxamide derivatives as melanocortin-4 receptor ligands” (Bioorg Med Chem Lett, 2008)
